One block for each compound: values may come before it. Active and inactive are the calls of the source. The rule behind the calls is not given here.
Columns and labels:
[1] = tested on: LS174T; assay: Inhibition of Wnt/beta-catenin in human LS174T cells assessed as effect on […] at 10 uM by Western blotting; assay type: cell-based
[2] = tested on: LS174T; assay: Inhibition of Wnt/beta-catenin in human LS174T cells assessed as reduction in c-Myc protein level at 10 uM by Western blotting; assay type: cell-based
[3] = tested on: LS174T; assay: Inhibition of Wnt/beta-catenin in human LS174T cells assessed as reduction in Axin-2 protein level at 10 uM by Western blotting; assay type: cell-based
[4] = tested on: LS174T; assay: Cytotoxicity against human LS 174T cells at 0.1 uM for 2 days by vi-cell cell viability analysis; assay type: functional, cell-based
Summary of the method: (§1)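 CRC cells treated with DMSO or inhibitor for 2d and 4d; cell number and viability counted on a Vi-Cell analyzer. HCT116 and SW480 kept in DMEM with 10% FBS; LS174T in RPMI with 5% FBS; all with 1% penicillin/streptomycin.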

[5] = tested on: LS174T; assay: Inhibition of Wnt/beta-catenin in human LS 174T cells assessed as decrease in […] in nucleus using DAPI staining at 10 uM for 24 hrs by immunofluorescent microscopy; assay type: cell-based
Summary of the method: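 LS174 cells treated 24h with 10 μM compound or DMSO, fixed (4% paraformaldehyde, 20 min, RT), permeabilized with 0.3% Triton X-100, blocked in 5% goat serum 30 min. Stained overnight with anti-β-catenin (1:300), then Alexa-488 anti-rabbit IgG (1:500) 40 min; nuclei counterstained with DAPI; confocal imaging.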

[6] = tested on: LS174T; assay: Inhibition of Wnt/beta-catenin in human LS 174T cells assessed as reduction in TCF4 protein level at 10 uM by Western blotting; assay type: cell-based
[7] = tested on: LS174T; assay: Cytotoxicity against human LS 174T cells at 0.1 uM for 4 days by vi-cell cell viability analysis; assay type: functional, cell-based; summary of the method: as §1
[8] = tested on: LS174T; assay: Inhibition of Wnt/beta-catenin in human LS174T cells assessed as reduction in c-Myc protein level at 0.5 uM by Western blotting; assay type: cell-based
[9] = tested on: LS174T; assay: Antitumor activity against human LS 174T cells xenografted in C57BL/6J athymic nude mouse assessed as reduction in tumor growth at 20 mg/kg/day, ip; assay type: functional, organism-based
Summary of the method: (§2)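 LS174 cells (2 × 10^6) injected subcutaneously into both flanks of 6–8 week C57BL/6J athymic nude mice; mice randomized to two groups. Daily ip dosing at 20mg/kg/day in corn oil (50 μl/mouse); controls got corn oil alone. Body weight and tumor size (digital caliper) recorded twice weekly for one month; volume V=1/2LW^2 (mm3).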

[10] = tested on: LS174T; assay: Inhibition of Wnt/beta-catenin in human LS174T cells assessed as reduction in c-Myc protein level at 2.5 uM by Western blotting; assay type: cell-based
[11] = tested on: LS174T; assay: Inhibition of Wnt/beta-catenin in human LS 174T cells assessed as reduction in pygopus2 protein level at 10 uM by Western blotting; assay type: cell-based
[12] = tested on: Mus musculus; assay: Toxicity in human LS 174T cells xenografted C57BL/6J athymic nude mouse assessed as change in body weight at 20 mg/kg/day, ip within 1 month; assay type: organism-based, LS174T; design: route intraperitoneal; conditions: in vivo; summary of the method: as §2
[13] = tested on: LS174T; assay: Inhibition of Wnt/beta-catenin in human LS 174T cells assessed as reduction in TCF4 mRNA level at 10 uM by RT-PCR analysis; assay type: cell-based
[14] = tested on: LS174T; assay: Inhibition of Wnt/beta-catenin in human LS174T cells assessed as reduction in Axin-2 protein level at 2.5 uM by Western blotting; assay type: cell-based
[15] = tested on: LS174T; assay: Inhibition of Wnt/beta-catenin in human LS 174T cells assessed as reduction in pygopus2 mRNA level at 10 uM by RT-PCR analysis; assay type: cell-based
[16] = tested on: LS174T; assay: Inhibition of Wnt/beta-catenin in human LS174T cells assessed as reduction in Axin-2 protein level at 0.5 uM by Western blotting; assay type: cell-based
[17] = tested on: LS174T; assay: Cytotoxicity against human LS 174T cells at 10 uM for 4 days by vi-cell cell viability analysis; assay type: functional, cell-based; summary of the method: as §1
[18] = tested on: LS174T; assay: Cytotoxicity against human LS 174T cells at 10 uM for 2 days by vi-cell cell viability analysis; assay type: functional, cell-based; summary of the method: as §1
[19] = tested on: HCT-116; assay: Cytotoxicity against human HCT116 cells at 10 uM for 4 days by vi-cell cell viability analysis; assay type: functional, cell-based; summary of the method: as §1
[20] = tested on: SW480; assay: Cytotoxicity against human SW480 cells at 10 uM for 2 days by vi-cell cell viability analysis; assay type: functional, cell-based; summary of the method: as §1
[21] = tested on: HCT-116; assay: Cytotoxicity against human HCT116 cells at 10 uM for 2 days by vi-cell cell viability analysis; assay type: functional, cell-based; summary of the method: as §1
[22] = tested on: SW480; assay: Cytotoxicity against human SW480 cells at 10 uM for 4 days by vi-cell cell viability analysis; assay type: functional, cell-based; summary of the method: as §1
[23] = tested on: LS174T; assay: Inhibition of Wnt/beta-catenin in human LS174T cells assessed as reduction in c-Myc protein level at 100 uM by Western blotting; assay type: cell-based
[24] = tested on: LS174T; assay: Inhibition of Wnt/beta-catenin in human LS174T cells assessed as reduction in Cyclin D1 protein level at 100 uM by Western blotting; assay type: cell-based
[25] = Drug uptake in human LS 174T cells assessed as accumulation in nucleus after 12 hrs by confocal microscopy; assay type: ADME, cell-based; conditions: ls174t
Summary of the method: (§3)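 LS174 cells on cover glass exposed to 10 μM fluorescent compound for 2h, 6h, 12h or 24h, then fixed in 4% paraformaldehyde 20 min at room temperature, PBS-washed, mounted and imaged by confocal microscopy under 405nm excitation.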

[26] = Drug uptake in human LS 174T cells assessed as accumulation in nucleus after 2 hrs by confocal microscopy; assay type: ADME, cell-based; conditions: ls174t; summary of the method: as §3
[27] = Drug uptake in human LS 174T cells assessed as accumulation in cytoplasm after 2 hrs by confocal microscopy; assay type: ADME, cell-based; conditions: ls174t; summary of the method: as §3
[28] = tested on: LS174T; assay: Inhibition of Wnt/beta-catenin in human LS174T cells assessed as reduction in Axin-2 protein level at 30 uM by Western blotting; assay type: cell-based
[29] = tested on: LS174T; assay: Inhibition of Wnt/beta-catenin in human LS174T cells assessed as reduction in c-Myc protein level at 30 uM by Western blotting; assay type: cell-based
[30] = tested on: LS174T; assay: Inhibition of Wnt/beta-catenin in human LS174T cells assessed as reduction in c-Myc mRNA level at 100 uM after 36 hrs by RT-PCR analysis; assay type: cell-based
[31] = tested on: LS174T; assay: Inhibition of Wnt/beta-catenin in human LS174T cells assessed as reduction in Ki67 mRNA level at 100 uM after 36 hrs by RT-PCR analysis; assay type: cell-based
[32] = tested on: LS174T; assay: Inhibition of Wnt/beta-catenin in human LS 174T cells assessed as reduction in TCF4 protein level at 100 uM by Western blotting; assay type: cell-based
[33] = tested on: LS174T; assay: Inhibition of Wnt/beta-catenin in human LS174T cells assessed as reduction in cyclin B1 protein level at 100 uM by Western blotting; assay type: cell-based
[34] = tested on: LS174T; assay: Inhibition of Wnt/beta-catenin in human LS174T cells assessed as reduction in survivin mRNA level at 100 uM after 36 hrs by RT-PCR analysis; assay type: cell-based
[35] = tested on: LS174T; assay: Inhibition of Wnt/beta-catenin in human LS174T cells assessed as reduction in CD44 mRNA level at 100 uM after 36 hrs by RT-PCR analysis; assay type: cell-based
[36] = tested on: LS174T; assay: Inhibition of Wnt/beta-catenin in human LS174T cells assessed as reduction in Lgr5 mRNA level at 100 uM after 36 hrs by RT-PCR analysis; assay type: cell-based
[37] = tested on: LS174T; assay: Inhibition of Wnt/beta-catenin in human LS174T cells assessed as effect on […] at 100 uM by Western blotting; assay type: cell-based
[38] = tested on: HEK-293T; assay: Inhibition of LiCl-induced […] in human HEK293T cells transfected with TOP Flash assessed as decrease in luciferase expression at 100 uM after 12 hrs by dual luciferase reporter assay; assay type: cell-based
Summary of the method: (§4)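 HEK293T transiently transfected (calcium phosphate) with Super8xTOPFlash plus Renilla luciferase reporters; medium changed after 12h, then 6h later cells pretreated 12h with DMSO or inhibitor before stimulation with 25mM LiCl or Wnt3A-conditioned medium. After 12h, dual-luciferase read-out; triplicate wells, each experiment run at least twice.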

[39] = tested on: LS174T; assay: Inhibition of Wnt/beta-catenin in human LS174T cells assessed as increase in p21WAF1/CIP1 protein level at 100 uM by Western blotting; assay type: cell-based
[40] = tested on: HEK-293T; assay: Inhibition of […] in human HEK293T cells transfected with TOP Flash assessed as decrease in luciferase expression at 100 uM after 12 hrs by dual luciferase reporter assay; assay type: cell-based; summary of the method: as §4
[41] = tested on: LS174T; assay: Inhibition of Wnt/beta-catenin in human LS 174T cells assessed as reduction in pygopus2 protein level at 100 uM by Western blotting; assay type: cell-based

Structure (SMILES): CN(C)c1ccc(/C=C/c2cccc(F)c2)cc1
inhibition [1]: inactive
inhibition [2]: Active
inhibition [3]: Active

Structure (SMILES): CN(C)c1ccc(/C=C/c2cc(F)ccc2F)cc1
inhibition [1]: inactive
inhibition [2]: Active
inhibition [3]: Active

Structure (SMILES): CN(C)c1ccc(/C=C/c2c(F)cccc2F)cc1
Activity [4]: Active
inhibition [5]: Active
inhibition [6]: Active
Activity [7]: Active
inhibition [8]: Active
growth inhibition (GI) [9]: Active
inhibition [10]: Active
inhibition [11]: Active
Activity [12]: Non-toxic
inhibition [1]: inactive
inhibition [2]: Active
inhibition [3]: Active
inhibition [13]: Active
inhibition [14]: Active
inhibition [15]: inactive
inhibition [16]: Active

Structure (SMILES): CN(C)c1ccc(/C=C/c2cccc(F)c2F)cc1
inhibition [1]: inactive
inhibition [2]: Active
inhibition [3]: Active

Structure (SMILES): COc1cc(/C=C/c2ccc(O)cc2)cc(OC)c1
Activity [17]: Active
Activity [18]: Active
Activity [19]: Active
Activity [20]: Active
Activity [21]: Active
Activity [22]: Active

Structure (SMILES): CCN(CC)c1ccc(/C=C/c2ccccc2F)cc1
inhibition [1]: inactive
inhibition [2]: Active
inhibition [3]: Active

Structure (SMILES): Oc1ccc(/C=C\c2cc(O)cc(O)c2)cc1
inhibition [23]: inactive
inhibition [24]: inactive

Structure (SMILES): CN(C)c1ccc(/C=C/c2ccc(F)cc2)cc1
inhibition [1]: inactive

Structure (SMILES): CN(C)c1ccc(/C=C/c2ccccc2F)cc1
Activity [17]: Active
Activity [18]: Active
Activity [19]: Active
Activity [20]: Active
inhibition [1]: inactive
Activity [21]: Active
Activity [22]: Active
inhibition [2]: Active
inhibition [3]: Active

Drug uptake [25]: Not Active
Drug uptake [26]: Active
Drug uptake [27]: Active
Structure (SMILES): CCN(CC)c1ccc(/C=C/c2c(F)cccc2F)cc1
inhibition [1]: inactive
inhibition [2]: Active
inhibition [3]: Active

Structure (SMILES): CN(C)c1ccc(/C=C/c2ccccc2)cc1
inhibition [1]: inactive
inhibition [2]: inactive
inhibition [3]: inactive
inhibition [28]: Active
inhibition [29]: Active

Structure (SMILES): CN(C)c1ccc(/C=C/c2c(F)cc(F)cc2F)cc1
inhibition [1]: inactive
inhibition [2]: Active
inhibition [3]: Active

Structure (SMILES): CN(C)c1ccccc1/C=C/c1c(F)cccc1F
inhibition [1]: inactive
inhibition [2]: inactive
inhibition [3]: inactive

Structure (SMILES): Fc1ccccc1/C=C/c1ccc(N(c2ccccc2)c2ccccc2)cc1
inhibition [1]: inactive
inhibition [2]: inactive
inhibition [3]: inactive

Structure (SMILES): CN(C)c1ccc(CCc2c(F)cccc2F)cc1
inhibition [2]: inactive
inhibition [3]: inactive

Structure (SMILES): CN(C)c1ccc(/C=C/c2c(F)ccc(F)c2F)cc1
inhibition [1]: inactive
inhibition [2]: Active
inhibition [3]: Active

Structure (SMILES): CN(C)c1cccc(/C=C/c2c(F)cccc2F)c1
inhibition [1]: inactive
inhibition [2]: inactive
inhibition [3]: inactive

Structure (SMILES): Oc1ccc(/C=C/c2cc(O)cc(O)c2)cc1
inhibition [30]: Active
inhibition [31]: Active
inhibition [32]: Active
Activity [17]: Active
inhibition [33]: Active
inhibition [34]: Active
inhibition [23]: Active
Activity [18]: Active
inhibition [35]: Active
inhibition [36]: Active
inhibition [37]: inactive
Activity [19]: Active
inhibition [24]: Active
inhibition [38]: Active
inhibition [39]: Active
Activity [20]: Active
Activity [21]: Active
Activity [22]: Active
inhibition [40]: Active
inhibition [41]: Active

Reference: ChEMBL document CHEMBL2150856, “Fluorinated N,N-dialkylaminostilbenes for Wnt pathway inhibition and colon cancer repression” (J Med Chem, 2011)
